UPR XBP1 act: adaptive UPR (XBP1) activation | activation, % at 20 µM | hit rate 0.33% among 330,000 | CHO-XBP1 luciferase reporter, IRE1-XBP1 UPR activation, luminescence; percent of tunicamycin response, DMSO as zero;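 active = versus positive control, 20 µM dose yields 30% or more activation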
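Test system: CHO-XBP1 luciferase reporter cells | Buffer or medium: Serum-containing F12 medium, 10% FBS | Schedule: 6 h compound exposure at 37 °C, 5% CO2 | Detection: Steady-Glo luciferase glow luminescence, 10 min after reagent addition | Read-out basis: Activation, % of tunicamycin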
Mdm2 MdmX PPI: human Mdm2/MdmX binding inhibition. O15151+Q00987. SaOS-2 split-luciferase Mdm2/MdmX complementation, luminescence. inhibition, % at 8 µM. hit rate 3% among 330,000;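 active = inhibition of at least 50% at 8 µM in the primary screen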
UBC13 inh: inhibitors of human UBC13 polyubiquitin chain formation | P61088 | TR-FRET | inhibition, % at 20 µM | hit rate 0.47% among 330,000 | AID 485273; in the data active = inhibition above about 45%, passing the limit was not always enough; inconclusive = no clear call, values can overlap the other calls
UPR CHOP act: apoptotic UPR (CHOP) activation | hit rate 0.34% among 330,000 | CHO-CHOP luciferase reporter, luminescence; percent of tunicamycin response over DMSO baseline | AID 449763 | activation, % at 10 µM;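 active = at 10 µM dose, activation of 40% or more, normalized to positive control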
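Assay system: CHO-CHOP cells, stable luciferase reporter of PERK-eIF2a-CHOP signalling / Buffer or medium: F12 plus 10% serum / Compound dosing: one dose, 10 µM in 0.5% DMSO / Times: 6 h compound treatment, 37 °C / Technique: luciferase luminescence / Read-out: % reporter activation, DMSO baseline versus tunicamycin full activation / Benchmarks: tunicamycin and DMSO controls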
Apaf-1 inh: human Apaf-1 inhibition. reconstituted apoptosome caspase-3 activity, DEVD-Rh110 fluorescence. inhibition, % at 20 µM. hit rate 0.71% among 330,000. AID 489030; active = inhibition of at least 40% at 20 µM
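System – cell-free apoptosome with Apaf-1, procaspase-3 and caspase-9 · Buffer or medium – pH 7.5 Hepes buffer with CHAPS, BSA, DTT · Also added – cytochrome c with DEVD-Rh110 · Times – 30 min compound preincubation, 50 min activation, room temperature · Technique – Rh110 fluorescence intensity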
UPR XBP1 confirm: confirmation of adaptive unfolded protein response (XBP1) activators; shares compounds with UPR XBP1 act; AID 485299; CHO-XBP1 IRE1-XBP1 luciferase reporter, luminescence; hit rate 63% among 1,000; activation, % at 20 µM;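 active = reporter signal at least 30% of the positive control's activation in two or more of four replicate wells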
Mdm2-MdmX conf: human Mdm2/MdmX binding inhibition, confirmed; shares compounds with Mdm2 MdmX PPI; AID 489028; inhibition, % at 8 µM; hit rate 55% among 10,000; luminescent assay; in the data active = inhibition above about 40%
Full FLuc ctr: inhibits full-length luciferase, flagging false Mdm2/MdmX hits; shares compounds with Mdm2 MdmX PPI; AID 504607; SaOS-2 full-length luciferase counterscreen, luminescence; hit rate 77% among 6,200; inhibition, % at 8 µM;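 active = mean inhibition at 8 µM reaching about 37%, which flags the compound as non-specific, limit read from the data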;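 note: p53-null SaOS-2 cells with luciferase driven by a doxycycline-inducible promoter; compound on cells about two nights before reading with doxycycline added after day one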
Each line names hits and unclear results; the compound was inactive in the other large screens (follow-up assays come after a bar, where shown). Rows were chosen to be rich in hits. Some 4.1% of all compounds tested hit in one or more screens of this group.

CCOC(=S)SCC(=O)Nc1nc(-c2ccc(Br)cc2)cs1	UPR XBP1 act 93, Mdm2 MdmX PPI 84 | UPR XBP1 confirm 164 | Mdm2-MdmX conf 76 | Full FLuc ctr 102
CC(C)(C)C(=O)NC(=S)NNC(=O)c1sc2ccccc2c1Cl	UPR XBP1 act 35, Mdm2 MdmX PPI 74 | UPR XBP1 confirm 31 | Mdm2-MdmX conf 52 | Full FLuc ctr 37
COc1cccc(NC(=O)CN2C(=O)COc3ccc(S(=O)(=O)N4CCC(C)CC4)cc32)c1	none
CCCCOc1cccc(C(=O)N(Cc2ccccc2)C2CCS(=O)(=O)C2)c1 (stereo unspecified)	none
N#Cc1nc(-c2cccs2)oc1NCc1ccc2c(c1)OCO2	none
COc1ccc2[nH]c3c(c2c1)CCN1C(=O)C(CC(=O)NC/C=C(\C)CCC=C(C)C)C[C@H](C(=O)N(C(C)C)C(C)C)[C@@]31C (stereo partly specified)	UPR XBP1 act 33, Mdm2 MdmX PPI 84 (no result: UBC13 inh) | UPR XBP1 confirm 46 | Mdm2-MdmX conf inactive
CC(N=Cc1cc([N+](=O)[O-])ccc1O)c1ccccc1 (stereo unspecified)	none
CSC1=NC(C)(C)C=C(/C=C/c2ccc(Cl)cc2)N1	UPR XBP1 act 35, Mdm2 MdmX PPI 54 | UPR XBP1 confirm 45 | Mdm2-MdmX conf inactive
COc1ccc(OC)c(NC(=O)COC(=O)CCc2ccc(S(=O)(=O)N3CCOCC3)cc2)c1	none
CC(NC(=O)C1CCN(S(=O)(=O)c2cc([N+](=O)[O-])ccc2Cl)CC1)c1ccccc1 (stereo unspecified)	none
CCC1(CC)NC(=O)N(CC(=O)Nc2cccc3ccccc23)C1=O	none
CCOC(=O)c1c(-c2ccc(C)o2)csc1NC(=O)COC(=O)c1ccc(NC(N)=O)cc1	UPR XBP1 act 33, Mdm2 MdmX PPI 69 | UPR XBP1 confirm 55 | Mdm2-MdmX conf inactive
CCOc1cc(CNC(C)(C)CO)cc(Br)c1OCc1ccc(Cl)cc1Cl	UPR XBP1 act 83, Mdm2 MdmX PPI 96 | UPR XBP1 confirm 100 | Mdm2-MdmX conf 49 | Full FLuc ctr 37
Fc1ccc(COc2ccccc2-c2ccnc3ncnn23)cc1	none
COc1ccc(-c2nn(C)c(=O)c3ccccc23)cc1NC(=O)Cn1nc(C)c2ccccc2c1=O	UPR XBP1 act 56, Mdm2 MdmX PPI 57, UBC13 inh inconclusive | UPR XBP1 confirm 82 | Mdm2-MdmX conf inactive
CCc1cccc(CC)c1NC(=S)/C(=C(\[O-])c1ccc(Cl)s1)[n+]1ccccc1	none
Cc1ccc(NC(=O)c2nc[nH]c2C(=O)NCCCNC(=O)c2[nH]cnc2C(=O)Nc2ccc(C)cc2)cc1	UPR XBP1 act 61, Mdm2 MdmX PPI 68 | UPR XBP1 confirm 34 | Mdm2-MdmX conf inactive
Cc1ccc(-c2nn(CC(=O)NCc3cc(-c4nn(C)c(=O)c5ccccc45)ccc3C)c(=O)c3ccccc23)cc1	UPR XBP1 act 81, Mdm2 MdmX PPI 97 | UPR XBP1 confirm 61 | Mdm2-MdmX conf inactive
COc1ccc(N2CCc3c(C)nc4c(OC)cc(OC)cc4c32)c(OC)c1	none
CC(C)c1ccc(S(=O)(=O)c2nnn3c2nc(N2CCCCC2)c2ccccc23)cc1	none
COc1cc(N=C2C(=O)N3c4c(cccc42)C(C)=CC3(C)C)cc(OC)c1	none
COC(=O)/C=C1\N/C(=N\c2nc(C)cc(C)n2)N(c2ccc(C)c(C)c2)C1=O	none
Nc1ccc(NC(=O)c2ccccc2)c2c1C(=O)c1ccccc1C2=O	UPR XBP1 act 32, Mdm2 MdmX PPI 52 | UPR XBP1 confirm inactive | Mdm2-MdmX conf 53 | Full FLuc ctr 72
C=CCN1C(=O)/C(=C2/Sc3ccc(OC)cc3N2C)SC1=Nc1cccc(O)c1	UPR XBP1 act 48, Mdm2 MdmX PPI 67 | UPR XBP1 confirm 81 | Mdm2-MdmX conf inactive
COc1ccc(-c2nnc(SCC(=O)Nc3sc4c(c3C#N)CCCC4)n2-c2ccccc2)cc1	UPR XBP1 act 35, Mdm2 MdmX PPI 78 | UPR XBP1 confirm 61 | Mdm2-MdmX conf inactive
Cc1ccc2[nH]c3c(c2c1)CN(C(=O)CN1CCCCC1)CC3	none
CCC(=O)N(C)/C=C1\Sc2ccccc2C1=O	none
O=C(Nc1ccc2c(c1)OCO2)c1cc(-c2ccc(O)cc2)on1	UPR XBP1 act 36, Mdm2 MdmX PPI 84 | UPR XBP1 confirm inactive | Mdm2-MdmX conf inactive
CC1CCc2c(sc(NC(=O)CCc3nc4ccccc4c(=O)[nH]3)c2C#N)C1 (stereo unspecified)	UPR XBP1 act 169, Mdm2 MdmX PPI 72 | UPR XBP1 confirm 198 | Mdm2-MdmX conf 71 | Full FLuc ctr 60
COc1cc(-c2noc(C)c2C#Cc2ccc(N)cc2)cc(OC)c1OC	UPR XBP1 act 59, Mdm2 MdmX PPI 89 | UPR XBP1 confirm inactive | Mdm2-MdmX conf 70 | Full FLuc ctr 89
Cc1cc(C)c2sc(N(CCCN(C)C)C(=O)c3ccc(S(=O)(=O)N4CCCc5ccccc54)cc3)nc2c1	UPR XBP1 act 31, Mdm2 MdmX PPI 99, UBC13 inh 62 | UPR XBP1 confirm 54 | Mdm2-MdmX conf 57 | Full FLuc ctr 73
COc1cccc(C(=O)Oc2cc3c4c(c2)C(C)=CC(C)(C)N4C(=O)C3=O)c1	UPR XBP1 act 50, Mdm2 MdmX PPI 67 | UPR XBP1 confirm 253 | Mdm2-MdmX conf 50 | Full FLuc ctr 45
O=C(CN1C(=O)c2cccnc2Oc2ccc(Cl)cc21)NCCCc1ccccc1	none
COc1ccc(-c2cc(C)no2)cc1S(=O)(=O)N(C)c1ccc(C)c(C)c1	none
COc1cccc2cc(C(=O)Nc3cc(C)cc(C)c3)/c(=N/NS(=O)(=O)c3ccccc3)oc12	UPR XBP1 act 240, Mdm2 MdmX PPI 78 | UPR XBP1 confirm inactive | Mdm2-MdmX conf inactive
COc1ccc(C(=O)Oc2cc3c4c(c2)C(C)=CC(C)(C)N4C(=O)C3=O)cc1OC	UPR XBP1 act 65, Mdm2 MdmX PPI 67 | UPR XBP1 confirm 31 | Mdm2-MdmX conf inactive
CC(Oc1ccccc1)C(=O)N1CCN=C1SCc1ccc(F)cc1 (stereo unspecified)	none
Cc1ccc(Cl)cc1N1CCN(Cc2nc3c(c(=O)[nH]c(=O)n3C)n2CCc2ccccc2)CC1	UPR XBP1 act 46, Mdm2 MdmX PPI 64 | UPR XBP1 confirm 55 | Mdm2-MdmX conf inactive
Cn1nnnc1Sc1ncnc2scc(-c3ccc(Cl)cc3)c12	UPR XBP1 act 46, Mdm2 MdmX PPI 100 | UPR XBP1 confirm 113 | Mdm2-MdmX conf 99 | Full FLuc ctr 52

Compound activity as filed in PubChem.
